Measured values: ChEMBL document CHEMBL1128434, “Gonadotropin-releasing hormone antagonists: novel members of the azaline B family” (1995)
One block for each compound: values may come before it.

Legend:
Rattus norvegicus [1] = species on record: Rattus norvegicus; assay: Effect in the anti ovulatory assay (AOA) in rats expressed as no. of rats ovulating/No of rats treated at 1.0 mg; 11/15; assay type: functional
Rattus norvegicus [2] = species on record: Rattus norvegicus; assay: Effect in the anti ovulatory assay (AOA) in rats expressed as no. of rats ovulating/No of rats treated at 0.5 mg; 4/4; assay type: functional
[3] = biological target: T1, Gonadotropin-releasing hormone receptor (Rattus norvegicus) (UniProt P30969); assay: In vitro potency to inhibit GnRH-mediated LH secretion by cultured pituitary cells relative to [Ac-delta-Pro1,DFpa2,DTrp36]GnRH.; assay type: functional, cell-based; conditions: Pituitary gland cell
T1 sequence (whole entry): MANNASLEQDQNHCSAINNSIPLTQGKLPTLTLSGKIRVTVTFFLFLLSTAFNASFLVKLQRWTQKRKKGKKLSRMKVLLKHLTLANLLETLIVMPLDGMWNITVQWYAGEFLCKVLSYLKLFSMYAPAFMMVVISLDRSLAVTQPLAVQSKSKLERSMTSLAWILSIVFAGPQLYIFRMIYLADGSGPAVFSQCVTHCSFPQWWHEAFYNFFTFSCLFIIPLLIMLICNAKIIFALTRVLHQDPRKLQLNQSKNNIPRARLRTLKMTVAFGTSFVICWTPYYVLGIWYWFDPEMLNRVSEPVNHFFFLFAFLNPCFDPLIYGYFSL
Procedure, shortened: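 Dispersed rat pituitary cells in culture; antagonist inhibition of GnRH-stimulated LH secretion. Potency expressed relative to standard antagonist [Ac-Δ3Pro1,D4FPhe2,DTrp3,6]GnRH taken as 1.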

[4] = biological target: T1, Gonadotropin-releasing hormone receptor (Rattus norvegicus); assay: Duration of action, measured using castrated male rat assay to inhibit luteinizing hormone release.; fully active at 24 hr but not at 48 hr; assay type: functional
Rattus norvegicus [5] = species on record: Rattus norvegicus; assay: Effect in the anti ovulatory assay (AOA) in rats expressed as no. of rats ovulating/No of rats treated at 1.0 mg; 5/8; assay type: functional
Rattus norvegicus [6] = species on record: Rattus norvegicus; assay: Effect in the anti ovulatory assay (AOA) in rats expressed as no. of rats ovulating/No of rats treated at 0.5 mg; 3/4; assay type: functional
Rattus norvegicus [7] = species on record: Rattus norvegicus; assay: Effect in the anti ovulatory assay (AOA) in rats expressed as no. of rats ovulating/No of rats treated at 1.0 mg; 1/8; assay type: functional
Rattus norvegicus [8] = species on record: Rattus norvegicus; assay: Duration of action measured using castrated male rat assay to inhibit luteinizing hormone release.; fully active at 48 hr but not at 72 hr; assay type: functional
Rattus norvegicus [9] = species on record: Rattus norvegicus; assay: Effect in the anti ovulatory assay (AOA) in rats expressed as no. of rats ovulating/No of rats treated at 2.5 mg; 2/7; assay type: functional
Rattus norvegicus [10] = species on record: Rattus norvegicus; assay: Effect in the anti ovulatory assay (AOA) in rats expressed as no. of rats ovulating/No of rats treated at 1.0 mg; 2/9; assay type: functional
Rattus norvegicus [11] = species on record: Rattus norvegicus; assay: Effect in the anti ovulatory assay (AOA) in rats expressed as no. of rats ovulating/No of rats treated at 100 mg; 0/4; assay type: functional
Rattus norvegicus [12] = species on record: Rattus norvegicus; assay: Effect in the anti ovulatory assay (AOA) in rats expressed as no. of rats ovulating/No of rats treated at 10 mg; 2/2; assay type: functional
Rattus norvegicus [13] = species on record: Rattus norvegicus; assay: Effect in the anti ovulatory assay (AOA) in rats expressed as no. of rats ovulating/No of rats treated at 50 mg; 4/8; assay type: functional
Rattus norvegicus [14] = species on record: Rattus norvegicus; assay: Effect in the anti ovulatory assay (AOA) in rats expressed as no. of rats ovulating/No of rats treated at 250 mg; 4/4; assay type: functional

Relative potency [3]: 0.65
SMILES: CC(=O)N[C@H](Cc1ccc2ccccc2c1)C(=O)N[C@H](Cc1ccc(Cl)cc1)C(=O)N[C@H](Cc1cccnc1)C(=O)N[C@@H](CO)C(=O)N[C@@H](Cc1ccc(NC(=O)c2n[nH]c(N)n2)cc1)C(=O)N[C@H](Cc1ccc(NC(=O)c2n[nH]c(N)n2)cc1)C(=O)N[C@@H](CC(C)C)C(=O)N[C@@H](CCCCNC(C)C)C(=O)N1CCC[C@H]1C(=O)N[C@H](C)N
No. of rats ovulated (Rattus norvegicus [1]): 11
No. of rats ovulated (Rattus norvegicus [2]): 4

Duration of action [4]: 24 h
Relative potency [3]: 0.85
SMILES: CC(=O)NCC(=O)Nc1ccc(C[C@H](NC(=O)[C@H](CO)NC(=O)[C@@H](Cc2cccnc2)NC(=O)[C@@H](Cc2ccc(Cl)cc2)NC(=O)[C@@H](Cc2ccc3ccccc3c2)NC(C)=O)C(=O)N[C@H](Cc2ccc(NC(=O)CNC(C)=O)cc2)C(=O)N[C@@H](CC(C)C)C(=O)N[C@@H](CCCCNC(C)C)C(=O)N2CCC[C@H]2C(=O)N[C@H](C)N)cc1
No. of rats ovulated (Rattus norvegicus [5]): 5
No. of rats ovulated (Rattus norvegicus [6]): 3

Relative potency [3]: 0.4
SMILES: CC(=O)N[C@H](Cc1ccc2ccccc2c1)C(=O)N[C@H](Cc1ccc(Cl)cc1)C(=O)N[C@H](Cc1cccnc1)C(=O)N[C@@H](CO)C(=O)N[C@@H](Cc1ccc(NC(=O)[C@@H](C)Nc2n[nH]c(N)n2)cc1)C(=O)N[C@H](Cc1ccc(NC(=O)[C@H](C)Nc2n[nH]c(N)n2)cc1)C(=O)N[C@@H](CC(C)C)C(=O)N[C@@H](CCCCNC(C)C)C(=O)N1CCC[C@H]1C(=O)N[C@H](C)N
No. of rats ovulated (Rattus norvegicus [2]): 4
No. of rats ovulated (Rattus norvegicus [7]): 1

Relative potency [3]: 1.1
SMILES: CC(=O)N[C@H](Cc1ccc2ccccc2c1)C(=O)N[C@H](Cc1ccc(Cl)cc1)C(=O)N[C@H](Cc1cccnc1)C(=O)N[C@@H](CO)C(=O)N[C@@H](Cc1ccc(NC(=O)CNc2n[nH]c(N)n2)cc1)C(=O)N[C@H](Cc1ccc(NC(=O)CNc2n[nH]c(N)n2)cc1)C(=O)N[C@@H](CC(C)C)C(=O)N[C@@H](CCCCNC(C)C)C(=O)N1CCC[C@H]1C(=O)N[C@H](C)N
No. of rats ovulated (Rattus norvegicus [5]): 5
Duration of action (Rattus norvegicus [8]): 48 h
No. of rats ovulated (Rattus norvegicus [6]): 3

SMILES: CC(=O)N[C@H](Cc1ccc2ccccc2c1)C(=O)N[C@H](Cc1ccc(Cl)cc1)C(=O)N[C@H](Cc1cccnc1)C(=O)N[C@@H](CO)C(=O)N(C)[C@@H](Cc1ccc(O)cc1)C(=O)N[C@H](Cc1ccc(Nc2n[nH]c(N)n2)cc1)C(=O)N[C@@H](CC(C)C)C(=O)N[C@@H](CCCCNC(C)C)C(=O)N1CCC[C@H]1C(=O)N[C@H](C)N
No. of rats ovulated (Rattus norvegicus [9]): 2

Duration of action [4]: 24 h
Relative potency [3]: 1.9
SMILES: CC(=O)N[C@H](Cc1ccc2ccccc2c1)C(=O)N[C@H](Cc1ccc(Cl)cc1)C(=O)N[C@H](Cc1cccnc1)C(=O)N[C@@H](CO)C(=O)N(C)[C@@H](Cc1ccc(Nc2n[nH]c(N)n2)cc1)C(=O)N[C@H](Cc1ccc(Nc2n[nH]c(N)n2)cc1)C(=O)N[C@@H](CC(C)C)C(=O)N[C@@H](CCCCNC(C)C)C(=O)N1CCC[C@H]1C(=O)N[C@H](C)N
No. of rats ovulated (Rattus norvegicus [10]): 2

SMILES: CC(=O)N[C@H](Cc1ccc2ccccc2c1)C(=O)N[C@H](Cc1ccc(Cl)cc1)C(=O)N[C@H](Cc1cccnc1)C(=O)N[C@@H](CO)C(=O)N(C)[C@@H](Cc1ccc(Nc2n[nH]c(N)n2)cc1)C(=O)N[C@H](Cc1ccc(Nc2n[nH]c(N)n2)cc1)C(=O)N[C@@H](CC(C)C)C(=O)N[C@@H](Cc1ccc(NC(C)C)cc1)C(=O)N1CCC[C@H]1C(=O)N[C@H](C)N
No. of rats ovulated (Rattus norvegicus [11]): 0
No. of rats ovulated (Rattus norvegicus [12]): 2
No. of rats ovulated (Rattus norvegicus [13]): 4

SMILES: CC(=O)N[C@H](Cc1ccc2ccccc2c1)C(=O)N[C@H](Cc1ccc(Cl)cc1)C(=O)N[C@H](Cc1cccnc1)C(=O)N[C@@H](CO)C(=O)N[C@@H](Cc1ccc(NC(=O)Nc2cccc(Cl)c2)cc1)C(=O)N[C@H](Cc1ccc(NC(=O)Nc2cccc(Cl)c2)cc1)C(=O)N[C@@H](CC(C)C)C(=O)N[C@@H](CCCCNC(C)C)C(=O)N1CCC[C@H]1C(=O)N[C@H](C)N
No. of rats ovulated (Rattus norvegicus [14]): 4
